# High-throughput results (PubChem BioAssay)
# A selection: hits, their analogues and other compounds. The true share with any hit is near 3%.
# DNA FID counter: compounds displacing fluorescent DNA intercalator, primary screen, artefact control for HCV NS3 helicase inhibitor project, biochemical, FID fluorescence; actives 0.17% (n = 290,000); inhibition, % at 7.9 µM; DNA fluorescent intercalator displacement; in the data active = inhibition above about 37%;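 also: 0% = vehicle and 100% = reference compound; higher means more ethidium bromide displaced from hairpin DNA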
# SR-BI DiI inh: inhibitors of SR-BI mediated HDL lipid uptake, primary screen, ldlA[mSR-BI] cells, fluorescence, single point; Scavenger receptor class B member 1 (Mus musculus), Q61009; actives 0.96% (n = 320,000); AID 488896, 2010; inhibition, % at 12.5 µM; ldlA[mSR-BI] CHO cells, DiI-HDL uptake fluorescence, 3 h;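 active = mean replicate inhibition of at least 70% and a set share of replicates each scoring 70 or more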;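 also: 0% = median of neutral control wells and 100% = median of positive control wells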
# Kir21 inh: inhibitors of mouse Kir2.1 inward-rectifier potassium channel; Inward rectifier potassium channel 2 (Mus musculus), P35561; HEK293-Kir2.1, FluxOR thallium flux fluorescence; hits give low values; B-score at 10 µM; actives 0.85% (n = 310,000);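 active = fluorescence ratio B-score at or below minus 3 SD of library scores, with starting-brightness B-score within 2 SD, cut at about -4.2 in these data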;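 also: channel flux triggered by added potassium and thallium sulfate stimulus; B-score of peak minus minimum fluorescence over baseline after thallium stimulus; more negative B-score means stronger Kir2.1 block with less thallium influx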
# SR-BI DiI-HDL act: activators of SR-BI mediated DiI-HDL uptake, primary screen, ldlA[mSR-BI] CHO cells, DiI fluorescence | 3 h; 100 = double the neutral-control signal | activation, % at 12.5 µM | actives 0.096% (n = 320,000);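 active = mean replicate activation of at least 60% and every replicate at or above 60%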;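 also: 0% = median plate neutral-control signal and 100% = twice that signal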
#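 system = CHO ldlA[mSR-BI] cells, LDL receptor-null, SR-BI overexpressing | medium = Ham's F12 with 0.5% BSA, HEPES 25 mM, pH 7.4 | probe or stimulus = DiI-HDL 10 µg/mL | compound dosing = single-point compound dose | incubation = compound exposure 3 h, 37 °C | technique = DiI fluorescence, bottom read | read-out = cell-associated DiI fluorescence as measure of HDL uptake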
# ANO1 block: TMEM16A chloride channel inhibitors, primary screen, cell-based, HTS. AID 588511, 2011. actives 1.2% (n = 310,000). HEK293 TMEM16A/YFP iodide influx fluorescence, ionomycin. normalized B-score (activity score, 25-100; higher = stronger inhibition) at 10 µM;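 active = ratio plate-corrected score three or more library SD toward inhibition, starting fluorescence score within five deviations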;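 also: score derived from kinetic fluorescence span divided by baseline fluorescence per well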
# Target sequence (Q8BHY3 whole entry, looked up): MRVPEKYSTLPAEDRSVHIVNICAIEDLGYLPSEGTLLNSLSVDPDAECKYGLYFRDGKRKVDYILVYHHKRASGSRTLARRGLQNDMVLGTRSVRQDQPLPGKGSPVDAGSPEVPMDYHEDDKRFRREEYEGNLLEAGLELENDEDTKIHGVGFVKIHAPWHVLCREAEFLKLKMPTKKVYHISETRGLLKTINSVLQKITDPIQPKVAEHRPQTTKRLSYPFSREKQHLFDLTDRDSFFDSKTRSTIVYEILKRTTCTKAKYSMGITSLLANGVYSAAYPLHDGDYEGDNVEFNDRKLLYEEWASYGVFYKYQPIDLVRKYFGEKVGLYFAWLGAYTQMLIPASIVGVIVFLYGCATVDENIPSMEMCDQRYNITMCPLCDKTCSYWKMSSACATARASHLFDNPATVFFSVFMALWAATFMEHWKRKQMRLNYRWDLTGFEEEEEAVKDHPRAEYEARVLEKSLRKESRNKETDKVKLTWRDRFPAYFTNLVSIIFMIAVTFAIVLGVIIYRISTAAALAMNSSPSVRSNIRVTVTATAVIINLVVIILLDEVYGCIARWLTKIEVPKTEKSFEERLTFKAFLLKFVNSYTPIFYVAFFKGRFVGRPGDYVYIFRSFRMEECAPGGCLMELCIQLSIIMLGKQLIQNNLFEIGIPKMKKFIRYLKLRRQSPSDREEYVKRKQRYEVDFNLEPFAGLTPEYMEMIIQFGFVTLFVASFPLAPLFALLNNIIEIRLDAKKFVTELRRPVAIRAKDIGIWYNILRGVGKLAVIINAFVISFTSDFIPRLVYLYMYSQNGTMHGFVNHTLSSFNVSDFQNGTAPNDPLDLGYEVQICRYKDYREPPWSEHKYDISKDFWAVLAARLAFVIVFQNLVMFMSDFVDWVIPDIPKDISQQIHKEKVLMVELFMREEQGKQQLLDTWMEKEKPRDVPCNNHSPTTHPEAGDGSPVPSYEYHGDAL
# TMEM16A act: TMEM16A chloride channel activators or potentiators, primary screen, cell-based, HTS. HEK293 TMEM16A/YFP-H148Q/I152L, iodide quench fluorescence; hits give low values. Anoctamin-1 (Mus musculus), Q8BHY3. actives 0.3% (n = 340,000). B-score at 10 µM;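 active = fluorescence-ratio B-score plate-corrected deviation score at least 3 library SD below zero, with starting fluorescence score within 5 deviations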;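 also: channel opened by trigger with iodide after compound preincubation; score built on the fluorescence ratio of max minus min over baseline; more negative score means more quench and so TMEM16A activation or potentiation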
# * marks the source's active call; other numbers are inactive results; i = inactive; x = no result shown.
SMILES,DNA FID counter,SR-BI DiI inh,Kir21 inh,SR-BI DiI-HDL act,ANO1 block,TMEM16A act
O=C(CSc1ccc(F)cc1)Nc1ccccc1N1CCOCC1,-30,6,-13*,-6,i,i
OC(CNCCC(c1ccccc1)c1ccccc1)COc1ccccc1 (stereo unspecified),31,-1,-6.5*,1,i,i
COc1ccc(-c2cc(-c3ccc(OC)cc3)c(C#N)c(SC)n2)cc1,-2,80*,-1.6,-80,i,i
Cc1cccc(NC(=S)N(CCCN2CCOCC2)C(C)c2cc3ccccc3o2)c1C (stereo unspecified),14,x,-0.28,x,i,i
O=C(CCCn1c(=O)oc2ccccc21)NNC(=O)COc1ccc(F)cc1,x,-41,x,41,x,i
COC(=O)Nc1ccc2c(c1)N(C(=O)CCN1CCN3CCCC3C1)c1ccccc1S2 (stereo unspecified),39*,6,0.53,-6,i,i
Cc1cc(C)c(OCCCNCc2ccccc2)c(Br)c1,30,0,-16*,0,i,i
Cc1sc2nc(-c3ccccc3)oc(=O)c2c1C,-2,4,0.74,-4,i,i
Cc1ccc(-c2csc(Nc3ccccn3)n2)cc1,-2,7,0.03,-7,i,i
O=C(CCCc1nc(-c2ccc(Cl)cc2)no1)NC1CCCC1,-31,15,-4.3*,-15,i,i
CCCCCC(=O)Cc1cc(O)cc2c1C(=O)Oc1cc(O)c(C(=O)O)c(CCCCC)c1O2,x,x,0.39,x,25*,x
Cc1c(C(N)=O)c(-c2ccccc2)nn1-c1ccccc1,-5,4,2.1,-4,i,i
O=C(Nc1ccc(-c2csc(Nc3ccc(Cl)cc3)n2)cc1)c1cc([N+](=O)[O-])cc(C(F)(F)F)c1,x,106*,0.11,-106,i,i
COc1ccc(-c2[nH]ncc2CNC(C)c2ccccc2Cl)cc1F (stereo unspecified),18,x,-7.3*,x,i,i
CCn1c(=NC(=O)c2cccc(N3C(=O)CCC3=O)c2)sc2c(C)ccc(OC)c21,-3,50,2.3,-50,i,-8.7*
C=C(CN(C)C)C(=O)c1cc(C)ccc1C,x,81*,x,-81,x,i
CCOc1ccc(-c2c(C(=O)N/N=C/c3ccc(C)cc3)nnn2-c2nonc2N)cc1,-8,44,-0.72,-44,i,i
CC(=O)/C(C#N)=C1\NC(=O)C(Cc2ccc(C)c(C)c2)S1 (stereo unspecified),-30,-36,2.5,36,25*,i
COc1ccc(CNCc2ccc(C)cc2)c(OC)c1,4,-6,-0.17,6,i,i
C=CC[n+]1c(-c2ccc(OC)c(OC)c2)csc1NNC(=O)Nc1ccccc1,-18,29,2.3,-29,100*,i
Cc1nn(C)c(C)c1/C=N/N=C1\CCC2C3CCc4cc(O)ccc4C3CCC12C (stereo unspecified),-5,5,0.71,-5,i,i
Cc1nnc2sc(-c3ccncc3)nn12,3,-19,0.06,19,i,i
CC1CCCC(C)N1C(=O)COC(=O)Cc1ccc(Cl)cc1 (stereo unspecified),-22,-17,1.5,17,i,i
COc1ccccc1C(=O)COC(=O)Cn1nc(C)c([N+](=O)[O-])c1C,x,-30,-0.52,30,i,i
Cc1cc(O)c(C(C)C)cc1NS(=O)(=O)c1ccccc1,-2,-5,-6.8*,5,i,i
SMILES,DNA FID counter,SR-BI DiI inh,Kir21 inh,SR-BI DiI-HDL act,ANO1 block,TMEM16A act
CC(=O)c1c(C)[nH]c(C(=O)CSc2ncnc3sc(-c4ccccc4)cc23)c1C,-6,6,0.01,-6,25*,i
CC(=O)Oc1cc2c(C(=O)NCc3ccncc3)c(C)oc2c2ccccc12,x,x,2.5,x,i,-21*
O=S(=O)(c1ccccc1)N(Cc1ccccc1)c1ccccn1,-12,-5,-6.7*,5,i,i
CCOc1ccc(S(=O)(=O)N2CCOCC2)cc1NC(=O)CSC(=S)N1CCCC1,x,-13,-0.32,13,i,i
CCCc1cc(=O)oc2c(C)c(OCC(=O)N3C[C@H]4C[C@@H](C3)c3cccc(=O)n3C4)ccc12,-26,-6,0.38,6,i,i
CCOc1cc(/C=N/Nc2nc(-c3cccc(S(=O)(=O)N4CCCC4)c3)cs2)ccc1O,-4,98*,-0.1,-98,i,i
COc1cc(C(=O)NNC(=O)COc2ccccc2Cl)ccc1OCC(=O)N1CCOCC1,x,22,x,-22,x,i
CCCCNc1c(-c2ccc(OC)c(Sc3ccc(OC)cc3)c2)nc2ccccn12,x,59,0.81,-59,i,i
CC1=NNC(=O)C1Cc1ccc(F)cc1 (stereo unspecified),0,-1,0.01,1,i,i
O=C(O)CCn1nnc(-c2ccccc2)n1,5,-9,0.03,9,i,i
O=C(NCCCN1CCCCC1)C1CCN(S(=O)(=O)N2CCC3(CC2)OCCO3)CC1,8,-19,-1.4,19,i,i
C#CCOCCOCCOCCNc1nc(N2CCN(C(=O)[C@H]([C@@H](C)CC)n3cc([C@@H](N)Cc4ccc(O)cc4)nn3)CC2)nc(N2CCN(C(=O)[C@H](CCCCN)n3cc([C@@H](N)CC(C)C)nn3)CC2)n1,45*,x,0.26,x,i,x
O=C(COC(=O)c1ccc[nH]c1=O)NC1CCCCCCC1,-4,-54,-0.71,54,i,-22*
O=C(c1cccc(NS(=O)(=O)c2ccc(Br)cc2)c1)N1CCN(c2ccccc2O)CC1,x,-6,x,6,x,i
Cc1ccc(S(=O)(=O)N(C)CCCC(=O)N2CCCCC2)cc1,-15,-8,0.52,8,i,i
COc1cccc(/C=C2\Oc3cc(OCC(=O)N4CCC[C@H]4C(=O)O)ccc3C2=O)c1,-16,-10,-0.66,10,i,i
CCOc1ncccc1C(=O)Nc1cc(S(=O)(=O)N2CCOCC2)ccc1OCC(F)(F)F,x,-5,x,5,x,i
CCOc1ccc(Cl)cc1CNCCCSc1nc(C)cc(C)n1,11,-3,-6.6*,3,i,i
